Measurements from the EternaBench riboswitch data.

Test system: MS2 coat protein
Assay: apparent Kd, MS2 coat protein; higher = weaker binding; RNA-MaP array; FMN 200 µM where present
Procedure, shortened: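 The titrant was SNAP-549-labelled MS2 coat protein, run from 0.7 or 1.5 nM in doubling steps to 3 µM. It was applied to designs transcribed by stalled E. coli RNA polymerase on Illumina sequencing-chip clusters, without ligand first and then with constant ligand, in 100 mM Tris-HCl pH 7.5, 80 mM KCl, 4 mM MgCl2, BSA, DTT, yeast tRNA and Tween-20. The apparent Kd is the median of filtered per-cluster binding-curve fits, with green signal normalised to red-channel RNA signal and control-cluster median Fmax.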

[1] = designed as: OFF switch for flavin mononucleotide, no ligand
[2] = ligand present: flavin mononucleotide, designed as: OFF switch for flavin mononucleotide
[3] = designed as: ON switch for flavin mononucleotide, no ligand
[4] = ligand present: flavin mononucleotide, designed as: ON switch for flavin mononucleotide

Sequence	apparent Kd [1]	apparent Kd [2]	apparent Kd [3]	apparent Kd [4]
AUAUCUCUAUUAGUUCCAAUACGAACAUGAGGAUCACCCAUGUAGGAUAUGCUAGAAGUUGUGUUGCAGAAGGACAAGUACCUU	11.8 nM	11.1 nM	–	–
AUAUGGGCCCAGAAGGUGCCAGCGAGAGCUGCACAUGAGGAUCACCCAUGUUGUCGGUGACGACGCAAGGAUAUGGGCCCAUAU	–	–	22.1 nM	6.26 nM
AUAUUAAGUGUGAGGAUAUGCUGGUCCUUGGAUCAGCAGAAGGCACAUGAGGAUCACCCAUGUAAUAUAUUUAA	102 nM	306 nM	–	–
AUAUUGUGAGGAUAUCAGGUGUGCUAGCGUACUGGUACAUCUGAGAAGGCACAUGAGGAUCACCCAUGUUUCUU	15.6 nM	39.6 nM	–	–
AUAUUGUGAGGAUAUGAACUUAGUAUCGAAAGAUACUAUGUUCAGAAGGCACAUGAGGAUCACCCAUGUUUCUC	81.7 nM	569 nM	–	–
AUAUUUAUUUAGAAGGACAUGAGGAUCACCCAUGUCGCUGGGCGCGGGAAACCGUGCCCGGCCAUGUAGGAUAUAGAUAGAUAU	8.78 nM	9.88 nM	–	–
AUAUUUGUUUAGAAGGACAUGAGGAUCACCCAUGUCGCUGGGCGCGGGAAACCGUGCGCGGCCAUGUAGGAUAUAGGGAGAUAU	38.7 nM	24.3 nM	–	–
AUCACCUCGUCAGGAUAUACGUCACUGCGUCAGCAGUGUGGUAAGAUCACAUGAGGAUCACCCAUGUAGAAGGGACGAGCUGAU	14.7 nM	268 nM	–	–
AUCAGCACGUCAGGAUAUACGUCACUGCGUCAGCAGUGUGGUAAGAUCACAUGAGGAUCACCCAUGUAGAAGGGACGAGCUGAU	14.1 nM	317 nM	–	–
AUCAGCACGUGAGGAUAUGCGUUACUGCGAAAGCAGUACGGUAAGAUCACAUGAGGAUCACCCAUGUAGAAGGCACGAGCUGAU	16.6 nM	36.9 nM	–	–
AUCAGCUCGCCAGGAUAUACGUCACUGCGUCAGCAGUGUGGUAAGAUCACAUGAGGAUCACCCAUGUAGAAGGGACGAGCUGAU	10.3 nM	69.2 nM	–	–
AUCAGCUCGUCAGGAUAUACGUCACUGCGUCAGCAGUGUGGUAAGAUCACAUGAGGAUCACCCAUGUAGAAGGGACGAGUUGAU	13.6 nM	310 nM	–	–
AUCAGCUCGUCAGGAUAUACGUCACUGCGUCAGCAGUGUGGUGAGAUCACAUGAGGAUCACCCAUGUAGAAGGGACGAGCUGAU	376 nM	300 nM	–	–
AUCAGCUUGACAGGAUAUACAUGUCAGCGAAAGCUGACUAUCUUAAUAACAUGAGGAUCACCCAUGUAGAAGGGUCGAGCUGAU	16.9 nM	26.4 nM	–	–
AUCAGCUUGUCAGGAUAUACGUCACUGCGUCAGCAGUGUGGUAAGAUCACAUGAGGAUCACCCAUGUAGAAGGGACGAGCUGAU	12.9 nM	321 nM	–	–
AUCAUCCUAGGAUAUACAUGGAUAUACAUUCAUGUGGACCUACAUGAGGAUCACCCAUGUAGAAGGAGGAUGAU	33.4 nM	88.8 nM	–	–
AUCAUGAGAGGAUAUACAUGAGGAUCACCCAUGUGGUAAACACCAUGAGCUCAUUUACGUAGAAGGCUCAUUUG	27.6 nM	61.1 nM	–	–
AUCCAGGUAACAUGAGGAUCACCCAUGUUCCUUCGCUCUGGCGAGGAUAUGAAGGGAUUGUCCCAUCAGAAGGCGCAUGGGUGC	–	–	46.7 nM	57.5 nM
AUCCGACAUGAGGAUCACCCAUGUCAGGAUAUGGACUGACACCCAAAGGGUGGAGGAACCAGAAGGGACUGGGC	36 nM	68.1 nM	–	–
AUCCGGCGUGUAGGAUAUGGAAAAGAUUAGAAACCAGAAGGACAUGAGGAUCACCCAUGUACAUGUAAACAGUCAUCACCGGAA	12.2 nM	35.1 nM	–	–
AUCCGGCGUGUAGGAUAUGGAUCCGAUUAGGAUCCAGAAGGACAUGAGGAUCACCCAUGUACAUGUAAACAGUCAUCACCGGAU	6.59 nM	14 nM	–	–
AUCCUGCGAGGAUAUACAUAAUUUUUUUCGUUUUGACUCGAACAUGAGGAUCACCCAUGUAGAAGGUGCUACAC	33.7 nM	30.1 nM	–	–
AUCCUGCGAGGAUAUACAUAGUUUUUUUCGUUUUGUCUCGAACAUGAGGAUCACCCAUGUAGAAGGUGCUUCAC	71.5 nM	66.9 nM	–	–
AUCGUGCAGCUUUGCUGUACGAGUACAUGAGGAUCACCCAUGUAGGAUAUGGUACGCUUUGCGUGCUAGAAGGAUAUGCGAUUG	43.8 nM	46.1 nM	–	–
AUCGUGUUAGGAUAUACACGACGCUGGGUAGCUAGCGGAGGGUAGAAGGGACAUGAGGAUCACCCAUGUUCGGG	157 nM	282 nM	–	–
AUCUAAGAAUUAAUUGUGACAGUGAGAAGGCUAUAGUAUGUGACCGACAUGAGGAUCACCCAUGUAGAGGAUAUCACUUGCUAC	71.8 nM	335 nM	–	–
AUCUUCGGAGGAUAUUCUCCGUCACACAUGAGGAUCACCCAUGUCAUUCGAAUGGGUUCGGAAGAAGGUCGAAGGU	236 nM	171 nM	–	–
AUGACAUGCACAGGAUAUUAGGCGCAGUACAGAUAAGAAGGGUGGAUCAGCAUACAUGAGGAUCACCCAUGUUGUUGUAACAUG	–	–	350 nM	183 nM

Sequence	apparent Kd [1]	apparent Kd [2]	apparent Kd [3]	apparent Kd [4]
AUGAGCAACACAGGAUAUCUACGUGACAGAGCGAGAGAAGGGUGGGCCCAUGACUUACAUGAGGAUCACCCAUGUAGCUCCAAA	–	–	39.9 nM	97.2 nM
AUGAGCUCGUCAGGAUAUACGUCACUGCGUCAGCAGUGUGGUAAGAUCACAUGAGGAUCACCCAUGUAGAAGGGACGAGCUGAU	14.6 nM	307 nM	–	–
AUGAGGUUAGGAUAUACAUGAGGAUCACCCAUGUUGAAAGGUUAGGUAGGCGGAGCUGGUAGAAGGAACGGAGC	39.7 nM	31.8 nM	–	–
AUGAGUAAAGCAGGAUAUCUAUUGUCUCUGUAACAUGAGGAUCACCCAUGUAGAGAAGGGCUAAUUCUUACUCUUCGGAGUUGA	10.5 nM	10.1 nM	–	–
AUGCAACAUGAGGAUCACCCAUGUGAGGAUAUCGUAUACUACUGUUGCAAUACUUAGACGAGAAGGCACACCGU	166 nM	174 nM	–	–
AUGCCCGGAGGAUAUACACUAAAAGUCCGGUGCUAGGGUAGACAUGAGGAUCACCCAUGUAGAAGGCCGAGGCA	53.2 nM	101 nM	–	–
AUGCCUUAUGUAGGAUAUGCAUAGAGUUGCUAUGCAGAAGGACAUGAGGAUCACCCAUGUAUGUAUACCUUACAUAUCUGGCAU	8.34 nM	30.8 nM	–	–
AUGCGGUCAGGAUAUGCAUGGCGGGACUUGCGUCGUGGCGUGGAGAAGGGACAUGAGGAUCACCCAUGUGGCGA	77.3 nM	82.6 nM	–	–
AUGCUAGUGUGAGGAUAUACAUGAGGAUCACCCAUGUGUCCGAAGAACGGGACAUGACGUUCGUCGUAGAAGGUACAUUAGCAU	18.7 nM	46.8 nM	–	–
AUGCUUCACACAGGAUAUUACAACAUGAGGAUCACCCAUGUACAUGACAUGACGAUCACGCAUGUUAAGAAGGGUGUGAAGCAU	587 nM	449 nM	–	–
AUGUGGUGCGUAGGAUAUCAUUGAAGAAAACCCUGAGAAGGACGUGAGGACAUGAGGAUCACCCAUGUGGAUCACCCAUGUCAU	315 nM	282 nM	–	–
AUUAAUAAGUAGAAGGACGGAGAGUAUGAAGUCGUAGGAUAUACAAUAGACAUGAGGAUCACCCAUGUAUGUUGGGUGUGAAUG	376 nM	254 nM	–	–
AUUACAUGAGGAUCACCCAUGUACAGCACGUUUCAAUACAGUGAGGAUAUACGAAAUGUAGGAACGUAGAAGGCACUGGGUGCA	–	–	265 nM	68.1 nM
AUUACCAGAGGAUAUGCGAGGGUGUACCUCCCACAGCGAAAACAUGAGGAUCACCCAUGUAGAAGGCUGAACAU	56.7 nM	46.3 nM	–	–
AUUAUAAAGGUAGGAUAUAGUAUUAUAAUUAAAUUAGAAGGAUCUCACAUGAGGAUCACCCAUGUAAGAGGAUCACCCAUGUAU	9.64 nM	9.62 nM	–	–
AUUAUAAAGUCAGGAUAUCGGUUUAUAAUAUUACGAGAAGGGACAUGAGGAUCACCCAUGUAUUAACACUACUAUGUCAACUAA	46.6 nM	43.4 nM	–	–
AUUAUACAUGAGGAUCACCCAUGUAAUUAAUCUAGUAAGAUCUAGGAUAUCAGCUCGUUUAGAGCUGAGAAGGAGAUCACAUGU	–	–	53.5 nM	21 nM
AUUAUAUUAGGAUAUUCGCUGUGGUACAUGAGGAUCACCCAUGUAUCUGCUUGUAUCAACGAAGAAGGAAUGUGUA	15.5 nM	16.8 nM	–	–
AUUAUGCAGCAGGAUAUCGAUCCGCAGUAUGAUCGAGAAGGGCUGACAUGAGGAUCACCCAUGUGCGUCCUAGG	43.6 nM	155 nM	–	–
AUUAUUUUCGAAGGAUAUGGAUACAUGAGGAUCACCCAUGUAUAAAAUGUGAUCAAUUAUAUGAUCCAGAAGGUCGUUGUUUAU	80.8 nM	257 nM	–	–
AUUGAGCUAGGAUAUACAUGAGGAUCACCCAUGUAGCAAAAUAGCUAUACAUGAUCGGGUAGAAGGAGCGCGAG	13.6 nM	20.5 nM	–	–
AUUGCCUUUGUCAGGAUAUCUGAGGUCGAAAGUGAAGAGAAGGGACAUGAGGAUCACCCAUGUAGUGGUACGCA	144 nM	431 nM	–	–
AUUGUGUGAGGAUAUUAAUAGUAAAUGAAUAGAAUUGUGAUUGAGAAGGCACAUGAGGAUCACCCAUGUUCCUU	19 nM	17.4 nM	–	–
AUUGUUCGAGAGAAGGGAACAUGAGGAUCACCCAUGUUACCUCACCCGGUGACGGAACUCCAAGUUCAGGAUAUCUCGAGCGAU	7.64 nM	16 nM	–	–
AUUUAGUGCGAGAAGGCGUGGUCACAUGAGGAUCACCCAUGUCAGUACACGAGGAUAUCGAUUCGCUGUGUAAACACAAGCGAC	–	–	80.7 nM	6.67 nM
AUUUCGUUAGCAGGAUAUGGACAGGCCUGUCCGUAUUGAGUCAGUAACAUGAGGAUCACCCAUGUCCAGAAGGGCUCGAAGUUA	8.15 nM	15.8 nM	–	–
AUUUUACAUGAGGAUCACCCAUGUUUUGGCGGGUCAGGAUAUAGAUCGGAUGAGUUCUGUCUAGAAGGGACAUGUU	–	–	49.7 nM	29.6 nM
